Assay results reported in ChEMBL document CHEMBL3091430, “Design and evaluation of xanthine based adenosine receptor antagonists: potential hypoxia targeted immunotherapies” (Bioorg Med Chem, 2013).
Activity calls are given as the source filed them. The rule behind the calls is not given here.

Experiments:
[1] = Photostability of the compound assessed as compound remaining after 2 weeks by HPLC analysis; format: physicochemical; conditions: 336 h
[2] = system: Lymphocyte; experiment: Induction of mAB-CD3-mediated IFN-gamma production in CGS-21680-treated C57/BL6 mouse lymphocytes at 0.5 uM after 24 hrs by ELISA; format: functional, cell-based
How it was run: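 C57/BL6 mouse splenic lymphocytes activated with 0.1 μg/mL anti-CD3 mAb, then immediately given 1, 10 or 100 nM CGS 21680 with or without antagonist at 0.5 μM. Supernatant IFN-gamma measured after 24 h by sandwich ELISA (paired mAb with standard), in pg/mL; triplicates, mean ± SEM.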

[3] = Partition coefficient, log K of the compound; format: physicochemical; conditions: octanol/water
[4] = Octanol-water partition coefficient, log P of the compound by HPLC analysis; format: physicochemical
[5] = target: Adenosine receptor A2a (Mus musculus) (UniProt Q60613); experiment: Antagonist activity at adenosine A2A receptor in C57/BL6 mouse lymphocytes assessed as inhibition of CGS-21680-mediated cAMP accumulation after 15 mins by ELISA; format: functional, cell-based
How it was run: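 Splenic lymphocytes from C57/BL6 mice stimulated with 1 μM CGS 21680 (A2AR agonist), with or without antagonist over 0.1–10 μM; 15 min at 37 °C, stopped with 1 N HCl. Intracellular cAMP quantified by ELISA, expressed as pmol/million cells; triplicate samples, mean ± SEM.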

[6] = Photostability of the compound assessed as compound remaining measured within 24 hrs by HPLC analysis; format: physicochemical; conditions: read-out: Stability
[7] = Half life in rat; format: ADME, organism-based; conditions: in vivo
[8] = Photostability of the compound assessed as compound remaining measured within 7 days by HPLC analysis; format: physicochemical; conditions: read-out: Stability
[9] = Half life in mouse at 20 mg/kg, ip by HPLC analysis; format: ADME, organism-based; set-up: dose 20 mg/kg, route intraperitoneal; conditions: in vivo

Adenosine receptor A2a (Mus musculus), sequence (Q60613 whole entry): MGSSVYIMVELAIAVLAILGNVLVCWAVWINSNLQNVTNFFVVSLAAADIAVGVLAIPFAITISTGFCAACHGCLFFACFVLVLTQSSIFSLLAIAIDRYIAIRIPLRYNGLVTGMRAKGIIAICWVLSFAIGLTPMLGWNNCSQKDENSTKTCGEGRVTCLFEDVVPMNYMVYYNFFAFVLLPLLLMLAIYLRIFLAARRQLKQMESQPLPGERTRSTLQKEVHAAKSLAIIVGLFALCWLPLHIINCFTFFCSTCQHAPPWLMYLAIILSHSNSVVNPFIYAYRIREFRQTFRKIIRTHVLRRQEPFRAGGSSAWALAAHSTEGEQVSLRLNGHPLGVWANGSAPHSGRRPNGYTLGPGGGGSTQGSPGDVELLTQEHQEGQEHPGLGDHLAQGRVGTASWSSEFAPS

Compound	Activity [2]	log K [3]	logP [4]	other results
CCn1c(=O)c2c(nc(/C=C/c3ccc(C(=O)OCCOCCOCCOCCOCCOCCOCCOCCOC)c(OC)c3)n2C)n(CC)c1=O	Active	0.145	2.8	Stability [1]: Stable
CCn1c(=O)c2c(nc(/C=C/c3ccc(C(=O)OC)c(OC)c3)n2C)n(CC)c1=O				inhibition [5]: Active
CCn1c(=O)c2c(nc(/C=C/c3ccc(OC)c(OC)c3)n2C)n(CC)c1=O [ISTRADEFYLLINE]	Active	0.162	2.98	remaining at 24 h [6]: 10%; half-life [7]: 2 h; remaining at 168 h [8]: > 50%
Nc1nc(NCCc2ccc(O)cc2)nc2nc(-c3ccco3)nn12 [ZM-241385]				half-life [9]: < 1 h
